Laboratory results as given in ChEMBL document CHEMBL1134459 (J Med Chem, 2001).
In brackets after ≈: the same amount, converted by molar mass. Several values for one entry are separate records, joined by “and”; a condition that tells them apart may be missing. Equal values may be shown once.

Tests used:
[1] = biological target: T1, Intercellular adhesion molecule 1 (Homo sapiens, UniProt P05362); assay: In vitro inhibitory potency compared to PMA induced Intercellular adhesion molecule-1 expression in human endothelial cells (ELISA assay); assay type: cell-based, Endothelial cell
Outline: (§1)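 Primary HUVECs seeded at 5 × 10^4 cells/mL in EBM/2% FBS with EGF, bovine brain extract and gentamicin. Compound added next day for 24 h at 37 °C, then inducer (IL-1β or PMA, level not stated) for 6 h at 37 °C. Whole-cell ELISA used mouse monoclonal anti-ICAM-1 or anti-VCAM-1, HRP donkey anti-mouse IgG and OPD, read at 490 nm. Run in triplicate.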

[2] = biological target: T2, E-selectin (Homo sapiens, UniProt P16581); assay: In vitro inhibitory potency compared to TNF-alpha induced Selectin E expression in human endothelial cells (ELISA assay); assay type: cell-based, Endothelial cell
T2 sequence (P16581 whole entry): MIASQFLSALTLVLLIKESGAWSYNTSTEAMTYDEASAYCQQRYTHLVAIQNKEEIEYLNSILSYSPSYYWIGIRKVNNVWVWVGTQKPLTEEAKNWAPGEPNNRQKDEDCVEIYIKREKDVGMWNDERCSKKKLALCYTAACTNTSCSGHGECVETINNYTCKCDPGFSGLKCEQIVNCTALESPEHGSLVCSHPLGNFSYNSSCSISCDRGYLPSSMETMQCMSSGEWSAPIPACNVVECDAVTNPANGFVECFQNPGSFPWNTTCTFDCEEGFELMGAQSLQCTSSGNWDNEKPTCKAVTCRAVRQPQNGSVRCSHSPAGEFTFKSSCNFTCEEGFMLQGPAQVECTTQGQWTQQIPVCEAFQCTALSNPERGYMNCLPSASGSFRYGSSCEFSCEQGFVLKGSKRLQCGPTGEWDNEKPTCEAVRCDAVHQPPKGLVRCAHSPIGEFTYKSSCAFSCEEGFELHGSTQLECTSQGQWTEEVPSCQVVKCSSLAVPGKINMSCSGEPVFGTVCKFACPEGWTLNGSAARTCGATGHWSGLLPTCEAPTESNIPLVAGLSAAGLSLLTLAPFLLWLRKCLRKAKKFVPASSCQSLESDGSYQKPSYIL
Outline: (§2)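 Whole-cell ELISA on primary HUVECs plated at 5 × 10^4 cells/mL in EBM/2% FBS with growth supplements. Compound preincubated 24 h at 37 °C, then inducer added (TNFα at 5 ng/mL final, or IL-1β or PMA in its place) for 6 h at 37 °C. Mouse monoclonal anti-E-selectin, anti-ICAM-1 or anti-VCAM-1 was applied overnight at 4 °C, then HRP anti-mouse IgG. Detection with OPD, A490. Triplicate assays.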

[3] = biological target: T1, Intercellular adhesion molecule 1; assay: In vitro inhibitory potency compared to TNF-alpha induced Intercellular adhesion molecule-1 in human endothelial cells (ELISA assay); assay type: cell-based, Endothelial cell
Outline: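 Primary HUVECs seeded at 5 × 10^4 cells/mL in EBM/2% FBS with supplements. After 24 h of compound at 37 °C, TNFα was added to 5 ng/mL final for 6 h at 37 °C. Cell-surface ICAM-1 was detected with a mouse monoclonal antibody, then HRP anti-mouse IgG and OPD, with absorbance at 490 nm. Triplicate determinations.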

[4] = biological target: T2, E-selectin; assay: In vitro inhibitory potency compared to IL1-beta induced Selectin E in human endothelial cells (ELISA assay); assay type: cell-based, Endothelial cell; outline: as §2
[5] = biological target: T1, Intercellular adhesion molecule 1; assay: Inhibition of intercellular adhesion molecule-1 (ICAM1) in human endothelial cells; assay type: cell-based, Endothelial cell; outline: as §2
[6] = biological target: T2, E-selectin; assay: Inhibition of selectin E in human endothelial cells; assay type: cell-based, Endothelial cell; outline: as §2
[7] = biological target: T3, E-selectin (Homo sapiens) (UniProt P16581); assay: In vitro inhibitory potency compared to PMA induced Selectin E expression in human endothelial cells (ELISA assay) at 1 uM; assay type: cell-based; conditions: Endothelial cell
T3 sequence (whole entry): T2 sequence (P16581 whole entry)
Outline: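 HUVEC whole-cell ELISA with PMA substituted for TNFα as inducer. Compound preincubated 24 h at 37 °C, then 6 h induction at 37 °C. E-selectin detected with mouse monoclonal antibody and HRP anti-mouse IgG, OPD development, A490. Value given as percent inhibition at a single concentration of 1 µM.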

[8] = biological target: T4, Vascular cell adhesion protein 1 (Homo sapiens) (UniProt P19320); conditions: Endothelial cell
T4 sequence (whole entry): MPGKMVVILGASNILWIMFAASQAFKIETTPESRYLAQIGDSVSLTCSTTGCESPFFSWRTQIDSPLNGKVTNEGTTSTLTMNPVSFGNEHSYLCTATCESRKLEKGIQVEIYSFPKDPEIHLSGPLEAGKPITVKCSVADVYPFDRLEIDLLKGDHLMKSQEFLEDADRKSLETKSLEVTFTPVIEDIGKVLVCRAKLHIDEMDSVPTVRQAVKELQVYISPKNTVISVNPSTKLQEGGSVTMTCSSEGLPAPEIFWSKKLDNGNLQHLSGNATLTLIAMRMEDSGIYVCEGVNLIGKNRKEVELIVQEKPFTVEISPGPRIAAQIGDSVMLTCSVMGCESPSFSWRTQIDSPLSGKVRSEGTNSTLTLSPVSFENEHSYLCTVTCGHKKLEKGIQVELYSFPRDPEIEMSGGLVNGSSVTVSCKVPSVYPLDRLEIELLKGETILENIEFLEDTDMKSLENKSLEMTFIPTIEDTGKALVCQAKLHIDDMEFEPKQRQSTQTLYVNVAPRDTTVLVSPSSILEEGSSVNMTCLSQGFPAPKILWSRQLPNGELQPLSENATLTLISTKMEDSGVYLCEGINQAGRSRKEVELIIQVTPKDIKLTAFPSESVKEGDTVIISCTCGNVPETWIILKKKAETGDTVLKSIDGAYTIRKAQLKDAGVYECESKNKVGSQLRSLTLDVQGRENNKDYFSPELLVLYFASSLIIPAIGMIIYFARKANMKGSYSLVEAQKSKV

[9] = biological target: T1, Intercellular adhesion molecule 1; assay: In vitro inhibitory potency compared to IL1-beta induced Intercellular adhesion molecule-1 in human endothelial cells (ELISA assay); assay type: cell-based, Endothelial cell; outline: as §1
[10] = Solubility in pH 7.4 buffer; assay type: physicochemical
[11] = Solubility in pH 7.4 buffer.; assay type: physicochemical
[12] = system: Mus musculus; assay: Efficacy in lavage cells at 3 mg/kg of oral dosing in an inhaled allergen-induced cell influx in 7 mice.; assay type: functional
Outline: (§3)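 Mouse inhaled-allergen model. Compounds or vehicle (0.2% methylcellulose) given orally 18 h and 1 h before the first of two allergen inhalations. Lungs lavaged 24-27 h after the first inhalation. Read-outs were lavage cell count (no./µL), neutrophil and eosinophil percentages, and soluble ICAM-1 in serum and BAL 24 h after antigen. Values are mean ± SE.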

[13] = system: Mus musculus; assay: Efficacy in serum sICAM-1 at 3 mg/kg of oral dosing in an inhaled allergen-induced cell influx in 7 mice.; assay type: functional; outline: as §3
[14] = system: Mus musculus; assay: Efficacy in lBAL sICAM-1 at 3 mg/kg of oral dosing in an inhaled allergen-induced cell influx in 7 mice.; assay type: functional; outline: as §3
[15] = biological target: T1, Intercellular adhesion molecule 1; assay: In vitro inhibitory potency compared to PMA induced Intercellular adhesion molecule-1 in human endothelial cells (ELISA assay); assay type: cell-based, Endothelial cell; outline: as §2
[16] = system: Mus musculus; assay: % Efficacy in neutrophils at 3 mg/kg of oral dosing in an inhaled allergen-induced cell influx in 7 mice.; assay type: functional; outline: as §3
[17] = system: Mus musculus; assay: Efficacy in lBAL sICAM-1 at 0.3 mg/kg of oral dosing in an inhaled allergen-induced cell influx in 7 mice.; assay type: functional; outline: as §3
[18] = system: Mus musculus; assay: % Efficacy in neutrophils at 0.3 mg/kg of oral dosing in an inhaled allergen-induced cell influx in 7 mice.; assay type: functional; outline: as §3
[19] = system: Mus musculus; assay: Efficacy in lavage cells at 0.3 mg/kg of oral dosing in an inhaled allergen-induced cell influx in 7 mice.; assay type: functional; outline: as §3
[20] = Toxicity in HUVEC cell lysates.; assay type: cell-based, Lysate; conditions: human
[21] = system: Mus musculus; assay: % Efficacy in eosinophils at 3 mg/kg of oral dosing in an inhaled allergen-induced cell influx in 7 mice.; assay type: functional, Eosinophil; outline: as §3
[22] = system: Mus musculus; assay: Efficacy in serum sICAM-1 at 0.3 mg/kg of oral dosing in an inhaled allergen-induced cell influx in 7 mice.; assay type: functional; outline: as §3
[23] = system: Mus musculus; assay: % Efficacy in eosinophils at 30 mg/kg of oral dosing in an inhaled allergen-induced cell influx in 6 mice.; assay type: functional, Eosinophil; outline: as §3
[24] = system: Mus musculus; assay: % Efficacy in neutrophils at 30 mg/kg of oral dosing in an inhaled allergen-induced cell influx in 6 mice.; assay type: functional; outline: as §3
[25] = system: Mus musculus; assay: Efficacy in lBAL sICAM-1 at 30 mg/kg of oral dosing in an inhaled allergen-induced cell influx in 6 mice.; assay type: functional; outline: as §3
[26] = system: Mus musculus; assay: Efficacy in serum sICAM-1 at 30 mg/kg of oral dosing in an inhaled allergen-induced cell influx in 6 mice.; assay type: functional; outline: as §3
[27] = system: Mus musculus; assay: % Efficacy in eosinophils at 0.3 mg/kg of oral dosing in an inhaled allergen-induced cell influx in 7 mice.; assay type: functional, Eosinophil; outline: as §3
[28] = biological target: T1, Intercellular adhesion molecule 1; assay: In vitro inhibitory potency compared to IL1-beta induced Intercellular adhesion molecule-1 expression in human endothelial cells (ELISA assay); assay type: cell-based, Endothelial cell
Outline: (§4)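 Primary HUVECs plated at 5 × 10^4 cells/mL in EBM/2% FBS with growth supplements; next day compound added, 24 h at 37 °C, then IL-1β substituted for TNFα as inducer, 6 h at 37 °C. Cell ELISA: mouse monoclonal anti-ICAM-1 or anti-E-selectin (ELAM-1) overnight at 4 °C, HRP donkey anti-mouse IgG, OPD, absorbance 490 nm.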

[29] = Inhibition of intercellular adhesion molecule-1 (ICAM1) in human endothelial cells; conditions: endothelial cell
[30] = Inhibition of selectin E in human endothelial cells; conditions: endothelial cell
[31] = biological target: T2, E-selectin; assay: In vitro inhibitory potency compared to IL1-beta induced Selectin E expression in human endothelial cells (ELISA assay); assay type: cell-based, Endothelial cell; outline: as §4
[32] = biological target: T1, Intercellular adhesion molecule 1; assay: In vitro inhibitory potency compared to TNF-alpha induced Intercellular adhesion molecule-1 expression in human endothelial cells (ELISA assay); assay type: cell-based, Endothelial cell
Outline: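 Primary HUVECs plated at 5 × 10^4 cells/mL in EBM/2% FBS with growth supplements; next day compound added, 24 h at 37 °C, then TNFα to 5 ng/mL final, 6 h at 37 °C. Cell ELISA: mouse monoclonal anti-ICAM-1 overnight at 4 °C, HRP donkey anti-mouse IgG, OPD, absorbance 490 nm; triplicate assay.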

[33] = biological target: T4, Vascular cell adhesion protein 1 (Homo sapiens); conditions: Endothelial cell; remark: listed apart in the source
[34] = Toxicity in HUVEC cell lysates; assay type: cell-based, Lysate; conditions: human
Outline: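 Primary HUVECs were plated at 5 × 10^4 cells/mL in EBM/2% FBS with human EGF, bovine brain extract and gentamicin. The next day, compounds were added, at up to 100 µM. TNFα was then added as in the cell ELISA. About 24 h after compound addition, MTS reagent was added, cells were incubated a further 2 h at 37 °C, and absorbance was read at 490 nm.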

T1 sequence (P05362 whole entry): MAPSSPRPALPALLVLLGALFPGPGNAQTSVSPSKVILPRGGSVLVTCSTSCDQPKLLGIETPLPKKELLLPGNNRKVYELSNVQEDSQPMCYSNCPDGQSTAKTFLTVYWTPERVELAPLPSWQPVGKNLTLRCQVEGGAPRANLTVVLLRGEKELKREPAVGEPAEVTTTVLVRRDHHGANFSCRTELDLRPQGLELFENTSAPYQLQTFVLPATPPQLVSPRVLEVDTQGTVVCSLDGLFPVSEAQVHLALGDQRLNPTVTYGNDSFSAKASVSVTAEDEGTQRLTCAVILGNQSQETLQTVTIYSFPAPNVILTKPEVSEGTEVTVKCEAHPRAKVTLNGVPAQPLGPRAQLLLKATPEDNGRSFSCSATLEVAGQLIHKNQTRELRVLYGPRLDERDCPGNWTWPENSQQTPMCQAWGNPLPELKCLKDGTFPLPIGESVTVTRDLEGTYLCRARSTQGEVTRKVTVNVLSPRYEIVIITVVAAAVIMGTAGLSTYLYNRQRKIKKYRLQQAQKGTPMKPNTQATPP

## CNC(=O)c1cc2c(Oc3ccc(Cl)cc3)cncc2s1
[1]
  IC50: 15 nM
[2]
  IC50: 20 nM
[3]
  IC50: 15 nM
[4]
  IC50: 25 nM
[5]
  IC50: 17 nM
[6]
  IC50: 8 nM
[7]
  inhibition: 43%
[8]
  Inhibition at 1uM: 49%
[9]
  IC50: 10 nM

## CNC(=O)c1cc2c(Oc3ccc(COC)cc3)cncc2s1
[5]
  IC50: 17 nM
[10]
  solubility: 4.8 µg/mL (≈ 14.6 µM)
[6]
  IC50: 13 nM

## COCCOCCOCc1ccc(Oc2cncc3sc(C(N)=O)cc23)cc1
[11]
  solubility: 160 µg/mL (≈ 398 µM)

## NC(=O)c1cc2c(Oc3ccc(Br)cc3)cncc2s1
[2]
  IC50: 4 nM
[3]
  IC50: 3 nM
[4]
  IC50: 6 nM
[12]
  Efficacy: 319 number ul-1
[5]
  IC50: 5 nM
[11]
  solubility: 0.46 µg/mL (≈ 1.32 µM)
[13]
  Efficacy: 21.3 µg/mL
[14]
  Efficacy: 2.68 µg/mL
[15]
  IC50: 6 nM
[16]
  Efficacy: 60%
[17]
  Efficacy: 2.67 µg/mL
[18]
  Efficacy: 44%
[19]
  Efficacy: 282 number ul-1
[20]
  IC50: > 100000 nM
[21]
  Efficacy: 14%
[6]
  IC50: 4 nM
[7]
  inhibition: 48%
[22]
  Efficacy: 20.7 µg/mL
[23]
  Efficacy: 8% and 9%
[24]
  Efficacy: 38% and 57%
[25]
  Efficacy: 1.74 µg/mL and 1.99 µg/mL
[26]
  Efficacy: 18.8 µg/mL and 18.5 µg/mL
[27]
  Efficacy: 19%
[9]
  IC50: 3 nM

## Cc1ccc(Sc2cncc3sc(C(N)=O)cc23)cc1
[28]
  IC50: 10 nM
[1]
  IC50: 30 nM
[2]
  IC50: 15 nM
[29]
  IC50: 25 nM
[30]
  IC50: 20 nM
[31]
  IC50: 25 nM
[32]
  IC50: 15 nM
[33]
  Inhibition at 1uM: 45%
[7]
  inhibition: 44%
[34]
  IC50: 152000 nM
